Compound activity: PubChem, several laboratories
PostGolgi ctrl – inhibits growth of the yeast control strain. efflux-deficient yeast background strain, growth absorbance A615, 16 h. inhibition, % at 10 µM. actives 5% (n = 98,000)
PostGolgi yeast – growth inhibition of a yeast mutant, post-Golgi transport screen; actives 0.9% (n = 98,000); AID 739; post-Golgi transport phenotypic cell assay; inhibition, % at 10 µM;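 further: yeast cells grown in 1536-well plates; yeast grown about 18 h at 30C before absorbance read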
D1 mod – allosterically modulates the human D1 dopamine receptor; P21728; HEK293 D1, CRE-luciferase, dopamine EC30 potentiation; actives deviate in either direction; B-score at 10 µM; actives 5.9% (n = 58,000); AID 641;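 active means luminescence count or its row- and column-corrected plate score outside the 99.7% band of the plate's sample wells, on either side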
Target sequence (P21728 whole entry, looked up): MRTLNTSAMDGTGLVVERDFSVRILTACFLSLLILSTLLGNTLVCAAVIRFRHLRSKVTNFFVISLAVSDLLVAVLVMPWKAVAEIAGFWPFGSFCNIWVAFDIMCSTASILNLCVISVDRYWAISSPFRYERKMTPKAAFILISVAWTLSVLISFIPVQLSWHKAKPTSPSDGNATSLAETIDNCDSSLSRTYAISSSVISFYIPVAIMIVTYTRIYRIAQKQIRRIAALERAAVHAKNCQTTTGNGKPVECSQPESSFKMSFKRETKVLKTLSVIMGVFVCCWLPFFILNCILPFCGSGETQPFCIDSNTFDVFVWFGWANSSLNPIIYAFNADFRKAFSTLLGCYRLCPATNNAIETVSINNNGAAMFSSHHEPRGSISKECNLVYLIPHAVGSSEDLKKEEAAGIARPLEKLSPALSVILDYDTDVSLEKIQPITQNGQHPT
E coli WT exp – blocks growth of wild type E. coli BW25113; OD600 absorbance; growth inhibition, % at 100 µM; actives 0.15% (n = 98,000); AID 710;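 active means growth inhibition above about 50% at one test dose, limit read from the data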;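 further: growth measured after 20 h incubation at 37 °C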
Ecoli tolC – blocks growth of E. coli BW25113 tolC mutant; OD615; growth inhibition, % at 10 µM (by protocol); actives 2.2% (n = 65,000); AID 573;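 active means growth inhibition at or above a cutoff equal to the mean over every tested compound plus 3 SD, cut at about 60% in these data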;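 further: growth measured after 20 h incubation at 37 °C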
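test system = E. coli BW25113 ΔtolC::kan bacteria | medium = LB with kanamycin 50 µg/mL | signal = OD at 615 nm | schedule = 37 °C, 20 h exposure | evaluation = % inhibition of E. coli growth | compound dosing = one dose of 10 µM final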
DAT uptake mod – changed human dopamine transporter uptake under cocaine IC80; Q01959; actives 1.3% (n = 110,000); B-score at 10 µM; LLC-PK1 hDAT cells, [14C]-dopamine uptake with cocaine IC80; actives deviate in either direction; AID 449768;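 active means Z score or B-score, a plate-position-corrected score, falls beyond the plate's 99.7% confidence bounds, in either direction; inactive means both scores lie inside the 99.7% bounds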;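 further: scored against the spread of the other compound wells on the same plate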
D1 mod confirm – confirmation of human D1 dopamine receptor allosteric modulators; shares compounds with D1 mod; HEK293 D1 CRE-luciferase, dopamine EC30 potentiation; stronger effect = higher value; luminescence at 10 µM; actives 88% (n = 2,200);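 active means luminescence in either of two replicates above the same-plate mean plus 3 SD of the low-dose dopamine control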
D1 ag no DA – secondary test of D1 modulators: activity without dopamine; shares compounds with D1 mod; HEK293 D1 CRE-luciferase, luminescence, no dopamine; stronger effect = higher value; luminescence at 10 µM; actives 0.8% (n = 1,900); in the data active means luminescence above about 3900
Isoprot counter – alters isoproterenol CRE-luciferase response in HEK293 cells; shares compounds with D1 mod; HEK293 D1 CRE-luciferase, isoproterenol EC30 counter-screen; calls only at 10 µM; actives 63% (n = 2,200); AID 647;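 active means luminescence in either replicate above plate mean of wells with a partly effective reference agonist dose plus 3 SD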;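 further: isoproterenol raises cAMP through native beta-adrenoceptor Gs so signal bypasses D1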
An asterisk follows results filed as active. A selection: hits, their analogues and other compounds. The true share with any hit is near 9.3%. Unless noted, no stated cut-off is given here; in the data, active means inhibition above about 30%; inactive means the rest.

How did O=S(=O)(c1ccc(Cl)cc1)n1nnc2ccccc21 do in these assays?
PostGolgi ctrl: 3; PostGolgi yeast: 10; E coli WT exp: -1

What do the screens show for `Cc1cc(C)cc(OCC(=O)NNC(=O)CCC(=O)NCc2ccccc2)c1`?
DAT uptake mod: 0.64

Results for COCCCNC(=O)C1CCCN(C(=O)Nc2ccc(OC)cc2)C1 (stereo not drawn) ?
PostGolgi ctrl: -7; PostGolgi yeast: -2; D1 mod: 0.13; E coli WT exp: -7; Ecoli tolC: -19; DAT uptake mod: -0.87

What do the screens show for `COCCNC(=O)[C@@]1(Cc2ccccc2)C=C[C@@H](C)N1C(C)=O`?
DAT uptake mod: -0.033

How did c1coc(-c2nc3ccccc3nc2-c2ccco2)c1 do in these assays?
PostGolgi ctrl: 9; PostGolgi yeast: 14; D1 mod: 6.7*; E coli WT exp: -1; Ecoli tolC: 13; DAT uptake mod: 0.36; D1 mod confirm: 14092*; Isoprot counter: active

What do the screens show for `Cc1cccc(-n2c(=O)[nH]c3c(C(N)=O)nc(CC(C)C)nc32)c1`?
PostGolgi ctrl: -10; PostGolgi yeast: -2; D1 mod: 11*; E coli WT exp: 4; Ecoli tolC: -3; DAT uptake mod: 0.13; D1 mod confirm: 15452*; D1 ag no DA: 1444; Isoprot counter: active

Results for Cn1c(O)c(C=Nc2ccc(Cc3ccncc3)cc2)c(=O)n(C)c1=O ?
Ecoli tolC: 9

Results for CCCCCn1c(Sc2ncccn2)nc2c1c(=O)[nH]c(=O)n2C ?
PostGolgi ctrl: -1; PostGolgi yeast: 11; D1 mod: 20*; E coli WT exp: -6; Ecoli tolC: -1; DAT uptake mod: 0.23; D1 mod confirm: 25988*; D1 ag no DA: 1676; Isoprot counter: active

Results for CN(C)Cc1nc2c(c(=O)[nH]1)C(C)(C)Cc1ccccc1-2 ?
PostGolgi ctrl: 11; PostGolgi yeast: -5; E coli WT exp: 2; DAT uptake mod: -0.99

Results for CC1(C)Cc2c(sc3c2c(=N)n(Cc2ccco2)c(=O)n3Cc2ccc(Cl)cc2)CO1 ?
PostGolgi ctrl: 97*; PostGolgi yeast: 6; D1 mod: 25*; E coli WT exp: -20; Ecoli tolC: 64*; DAT uptake mod: 0.72; D1 mod confirm: 24660*; D1 ag no DA: 1604; Isoprot counter: active

Results for Cc1ccc(-c2nnc3n2N=C(c2ccccc2)CS3)cc1 ?
PostGolgi ctrl: 11; PostGolgi yeast: -4; D1 mod: 8.3*; E coli WT exp: 0; Ecoli tolC: 8; DAT uptake mod: -0.18; D1 mod confirm: 21908*; D1 ag no DA: 1732; Isoprot counter: active

How did CCOC(=O)C1=C(C)OC(N)=C(C#N)C1c1cc(OC)c2c(c1)OCO2 (stereo not drawn) do in these assays?
PostGolgi ctrl: 4; PostGolgi yeast: -10; D1 mod: 2.8; E coli WT exp: 1; Ecoli tolC: -11; DAT uptake mod: 0.51

Results for CCOC(=O)c1[nH]c2cc(OC)c(OC)cc2c1NC(=O)CN(C)C1CCCCC1 ?
PostGolgi ctrl: 28; PostGolgi yeast: 8; D1 mod: 4.3*; E coli WT exp: 11; Ecoli tolC: 2; DAT uptake mod: 2.2; D1 mod confirm: 10140*; D1 ag no DA: 1444; Isoprot counter: active

How did N#CC1=C(N)N(c2ccccc2)C(c2ccco2)C1(C#N)C#N (stereo not drawn) do in these assays?
PostGolgi ctrl: 3; PostGolgi yeast: 10; D1 mod: 7.7*; E coli WT exp: 7; Ecoli tolC: -1; DAT uptake mod: -0.11; D1 mod confirm: 5392; D1 ag no DA: 1576; Isoprot counter: inactive

How did COc1cc2c(C#N)c(N3CCCCC3)nc(N)c2c(N)n1 do in these assays?
PostGolgi ctrl: 18; PostGolgi yeast: -9; D1 mod: 4.3; E coli WT exp: -6; Ecoli tolC: -2; DAT uptake mod: 0.03

Results for CC(=O)NC1CC2CCCC(C1)N2S(=O)(=O)c1ccccc1 (stereo not drawn) ?
PostGolgi ctrl: -1; PostGolgi yeast: 3; D1 mod: 5.5*; E coli WT exp: -3; Ecoli tolC: -4; DAT uptake mod: 0.084; D1 mod confirm: 5928; D1 ag no DA: 1484; Isoprot counter: inactive

Results for O=C(NC1CCCCCC1)c1cc2n(n1)C(C(F)(F)F)CC(c1ccco1)N2 (stereo not drawn) ?
PostGolgi ctrl: 5; PostGolgi yeast: -20; D1 mod: 0.46; E coli WT exp: 0; Ecoli tolC: 5; DAT uptake mod: 0.29

What do the screens show for `O=C(NCc1ccco1)c1cnn2c(C(F)F)cc(-c3ccccc3)nc12`?
PostGolgi ctrl: 10; PostGolgi yeast: 21; D1 mod: 5.2*; E coli WT exp: -8; Ecoli tolC: -2; DAT uptake mod: -0.4; D1 mod confirm: 7604*; D1 ag no DA: 1664; Isoprot counter: active

How did CCOC(=O)c1[nH]c2ccc(F)cc2c1NC(=O)CN1CCc2cc(OC)c(OC)cc2C1 do in these assays?
PostGolgi ctrl: 7; PostGolgi yeast: 2; D1 mod: 1.7*; E coli WT exp: -8; Ecoli tolC: 18; D1 mod confirm: 9280*; D1 ag no DA: 1680; Isoprot counter: active

What do the screens show for `CCOC(=O)c1c(NC(=O)Cc2cccs2)sc(C)c1C`?
PostGolgi ctrl: 9; PostGolgi yeast: -7; D1 mod: 13*; E coli WT exp: 0; Ecoli tolC: 56; DAT uptake mod: -1.5; D1 mod confirm: 15008*; D1 ag no DA: 1728; Isoprot counter: active

How did CCNc1nc(NC(C)C)nc(N(C#N)CCOc2ccc(Cl)cc2Cl)n1 do in these assays?
PostGolgi ctrl: 39*; PostGolgi yeast: 10; D1 mod: 3.2*; E coli WT exp: -11; Ecoli tolC: 75*; DAT uptake mod: 0.3; D1 mod confirm: 11108*; D1 ag no DA: 1056; Isoprot counter: active

How did Cc1ccc(Cn2c(C(C)Nc3nc(C)cs3)nc3cc(Cl)c(Cl)cc32)cc1 (stereo not drawn) do in these assays?
DAT uptake mod: -0.44

How did O=S(=O)(c1cc(-c2nc3ccccc3s2)ccc1Cl)N1CCOCC1 do in these assays?
PostGolgi ctrl: 5; PostGolgi yeast: 22; E coli WT exp: -1; DAT uptake mod: 0.47

Results for CCOC(=O)N1CCN(c2ncnc3c2cnn3-c2ccc(Cl)cc2)CC1 ?
PostGolgi ctrl: 4; PostGolgi yeast: 2; D1 mod: -0.4; E coli WT exp: -11; Ecoli tolC: 1; DAT uptake mod: -0.089

Results for O=C(COC(=O)c1cncc(Br)c1)NCCC1=CCCCC1 ?
PostGolgi ctrl: 4; PostGolgi yeast: 5; D1 mod: -0.34; E coli WT exp: 8; Ecoli tolC: 9; DAT uptake mod: -0.037
